Data as given in ChEMBL document CHEMBL1123853, “A novel class of cardiotonics. Synthesis and pharmacological properties of [4-(substituted-amino)phenyl]pyridazinones and related derivatives” (1987).

Key:
Canis familiaris [1] = test: Inotropic activity determined by evaluating the % change in Diastolic Blood Pressure (DBP) at a dose of 1000 ug/kg administered intravenously […]; format: functional, Canis lupus familiaris
How it was run: (§1)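 Mongrel dogs of either sex, 7–15 kg, anesthetized with sodium pentobarbital (30 mg/kg iv), open-chest, intubated and ventilated on room air. Compounds given intravenously. A femoral artery catheter with pressure transducer recorded SBP and DBP. dP/dtmax, right ventricular contractile force, cardiac output and heart rate were also recorded, as % change at each iv dose.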

Canis familiaris [2] = test: Inotropic activity determined by evaluating the % change in contractile force (CF) of right ventricle at a dose of 300 ug/kg administered intravenously […]; format: functional, Canis lupus familiaris, Heart right ventricle; how it was run: as §1
Canis familiaris [3] = test: Inotropic activity determined by evaluating the maximum rate of rise in left ventricular pressure at a dose of 300 ug/kg administered intravenously […]; format: functional, Canis lupus familiaris, Muscle tissue; how it was run: as §1
Canis familiaris [4] = test: Inotropic activity determined by evaluating the % change in Cardiac out put (CO)at a dose of 1000 ug/kg administered intravenously […]; format: functional, Canis lupus familiaris; how it was run: as §1
Canis familiaris [5] = test: 0 Inotropic activity determined by evaluating the % change in Systolic Blood Pressure (SBP) at a dose of 1000 ug/kg administered intravenously […]; format: functional, Canis lupus familiaris; how it was run: as §1
Canis familiaris [6] = test: Inotropic activity determined by evaluating the % change in Heart Rate (HR) at a dose of 1000 ug/kg administered intravenously […]; format: functional, Canis lupus familiaris; how it was run: as §1
Canis familiaris [7] = test: Inotropic activity determined by evaluating the maximum rate of rise in left ventricular pressure at a dose of 1000 ug/kg administered intravenously […]; format: functional, Canis lupus familiaris, Muscle tissue; how it was run: as §1
Canis familiaris [8] = test: Inotropic activity determined by evaluating the % change in Diastolic Blood Pressure (DBP) at a dose of 300 ug/kg administered intravenously […]; format: functional, Canis lupus familiaris; how it was run: as §1
Canis familiaris [9] = test: Inotropic activity determined by evaluating the % change in Heart Rate (HR) at a dose of 300 ug/kg administered intravenously […]; format: functional, Canis lupus familiaris, Muscle tissue; how it was run: as §1
Canis familiaris [10] = test: Inotropic activity determined by evaluating the % change in Cardiac out put (CO)at a dose of 300 ug/kg administered intravenously […]; format: functional, Canis lupus familiaris; how it was run: as §1
Canis familiaris [11] = test: Inotropic activity determined by evaluating the % change in contractile force (CF) of right ventricle at a dose of 1000 ug/kg administered intravenously […]; format: functional, Canis lupus familiaris, Heart right ventricle; how it was run: as §1
Canis familiaris [12] = species on record: Canis familiaris; test: Positive inotropic activity determined in the […](that produced 30% increase in dose- response curves [dP/dt(max)]); format: functional; conditions: Canis lupus familiaris
How it was run: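 In the anesthetized open-chest dog (mongrel, 7–15 kg, pentobarbital 30 mg/kg iv, ventilated on room air), compounds were given intravenously and LV dP/dtmax was recorded. The dose giving a 30% rise in dP/dtmax was read from the dose-response curves. Results are mean ± SEM (n = 3) or mean ± range (n = 2).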

Canis familiaris [13] = test: Inotropic activity determined by evaluating the % change in Systolic Blood Pressure (SBP) at a dose of 300 ug/kg administered intravenously […]; format: functional, Canis lupus familiaris, Muscle tissue; how it was run: as §1
Canis familiaris [14] = species on record: Canis familiaris; test: Positive inotropic in the isolated papillary muscle of the dog.; format: functional, Canis lupus familiaris
How it was run: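 Right ventricular anterior papillary muscle with septum, from mongrel dogs (7–12 kg, pentobarbital 30 mg/kg iv). It was perfused at about 100 mmHg via the septal artery with blood from a heparinized donor dog and paced at 120/min (1 ms pulses, about 1.5× threshold). Isometric tension was recorded. Saline solutions were injected intra-arterially, with amrinone as reference. ED15 (15% rise in developed tension) was taken from log dose-response curves. Results are mean ± SEM (n = 7) or mean ± range (n = 2).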

Canis familiaris [15] = test: Inotropic activity determined by evaluating the % change in Systolic Blood Pressure (SBP) at a dose of 100 ug/kg administered intravenously […]; format: functional, Canis lupus familiaris, Muscle tissue; how it was run: as §1
Canis familiaris [16] = test: Inotropic activity determined by evaluating the % change in Systolic Blood Pressure (SBP) at a dose of 1000 ug/kg administered intravenously […]; format: functional, Canis lupus familiaris, Muscle tissue; how it was run: as §1
Canis familiaris [17] = test: Inotropic activity determined by evaluating the % change in Heart Rate (HR) at a dose of 100 ug/kg administered intravenously […]; format: functional, Canis lupus familiaris; how it was run: as §1
Canis familiaris [18] = test: Inotropic activity determined by evaluating the % change in contractile force (CF) of right ventricle at a dose of 100 ug/kg administered intravenously […]; format: functional, Canis lupus familiaris, Heart right ventricle; how it was run: as §1
Canis familiaris [19] = test: Inotropic activity determined by evaluating the maximum rate of rise in left ventricular pressure at a dose of 100 ug/kg administered intravenously […]; format: functional, Canis lupus familiaris, Muscle tissue; how it was run: as §1
Canis familiaris [20] = test: Inotropic activity determined by evaluating the % change in Diastolic Blood Pressure (DBP) at a dose of 100 ug/kg administered intravenously […]; format: functional, Canis lupus familiaris; how it was run: as §1
Canis familiaris [21] = test: Inotropic activity determined by evaluating the % change in Cardiac out put (CO)at a dose of 100 ug/kg administered intravenously […]; format: functional, Canis lupus familiaris; how it was run: as §1

Row | SMILES | Change of DBP (Canis familiaris [1]) [%] | Change of CF (Canis familiaris [2]) [%] | dP/dt (Canis familiaris [3]) [%] | Change of CO (Canis familiaris [4]) [%] | Change of HR (Canis familiaris [6]) [%] | dP/dt (Canis familiaris [7]) [%] | Change of DBP (Canis familiaris [8]) [%] | Change of HR (Canis familiaris [9]) [%] | Change of CO (Canis familiaris [10]) [%] | Change of CF (Canis familiaris [11]) [%] | ED30 (Canis familiaris [12]) [mg/kg] | Change of SBP (Canis familiaris [13]) [%] | ED15 (Canis familiaris [14]) [µg] | also measured
1 | Cc1cc(O)nnc1-c1ccc(Nc2ccncc2)cc1.Cl | 1.4 | -1.1 | -2.2 | 7.6 | 5.8 | 6.2 | -0.3 | -1.3 | 9.6 | 10.5 | > 1 | 0.5 | 165 | Change of SBP (Canis familiaris [5]): 1.9%
2 | Nc1cc(-c2ccncc2)c[nH]c1=O [INAMRINONE] | -14.1 | 22.4 | 22.3 | 36.5 | 8.1 | 54.8 | -4.1 | 3.8 | 15.6 | 79.7 | 0.472 | -2.7 | 200 | Change of SBP (Canis familiaris [15]): -5%; Change of SBP (Canis familiaris [16]): -5.5%; Change of HR (Canis familiaris [17]): 1.2%; Change of CF (Canis familiaris [18]): 6.5%; dP/dt (Canis familiaris [19]): 6.7%; Change of DBP (Canis familiaris [20]): -4.7%; Change of CO (Canis familiaris [21]): 1.9%
